The text below walks through data of ChEMBL document CHEMBL1154972, “Novel pyrazolo-tetrahydropyridines as potent orexin receptor antagonists” (Bioorg Med Chem Lett, 2010).

Activity calls are given as the source filed them. The rule behind the calls is not given here.

The target in assay [1] is T1, Orexin/Hypocretin receptor type 1 (Homo sapiens, UniProt O43613).
T1 sequence (O43613 whole entry): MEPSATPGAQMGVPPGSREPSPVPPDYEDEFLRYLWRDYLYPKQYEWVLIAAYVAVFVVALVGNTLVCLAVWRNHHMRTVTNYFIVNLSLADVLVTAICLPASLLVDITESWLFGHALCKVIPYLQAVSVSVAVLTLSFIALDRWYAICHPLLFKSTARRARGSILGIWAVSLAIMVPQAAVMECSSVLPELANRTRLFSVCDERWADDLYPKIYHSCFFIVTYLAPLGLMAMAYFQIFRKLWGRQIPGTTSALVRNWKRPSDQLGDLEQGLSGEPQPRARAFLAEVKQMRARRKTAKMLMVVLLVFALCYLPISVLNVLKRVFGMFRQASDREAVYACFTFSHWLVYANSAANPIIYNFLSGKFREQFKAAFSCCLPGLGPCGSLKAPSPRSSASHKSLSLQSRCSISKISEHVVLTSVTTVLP
Put plainly: Antagonist activity at human OX1 receptor expressed in CHO cells assessed as inhibition of calcium mobilization by FLIPR assay. In kind it is functional, cell-based. The essentials:
(§1)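 CHO cells stably bearing human OX1 or OX2 receptor, plated and loaded at 37 °C, 5% CO2 with fluo-3 AM calcium dye, then washed. Test antagonists added at varying concentrations before orexin A challenge; intracellular Ca2+ rise followed as fluorescence change on FLIPR. IC50 taken as concentration giving 50% inhibition of agonist response.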

A further assay concerns the target T2, Orexin receptor type 2 (Homo sapiens, UniProt O43614).
T2 sequence (O43614 whole entry): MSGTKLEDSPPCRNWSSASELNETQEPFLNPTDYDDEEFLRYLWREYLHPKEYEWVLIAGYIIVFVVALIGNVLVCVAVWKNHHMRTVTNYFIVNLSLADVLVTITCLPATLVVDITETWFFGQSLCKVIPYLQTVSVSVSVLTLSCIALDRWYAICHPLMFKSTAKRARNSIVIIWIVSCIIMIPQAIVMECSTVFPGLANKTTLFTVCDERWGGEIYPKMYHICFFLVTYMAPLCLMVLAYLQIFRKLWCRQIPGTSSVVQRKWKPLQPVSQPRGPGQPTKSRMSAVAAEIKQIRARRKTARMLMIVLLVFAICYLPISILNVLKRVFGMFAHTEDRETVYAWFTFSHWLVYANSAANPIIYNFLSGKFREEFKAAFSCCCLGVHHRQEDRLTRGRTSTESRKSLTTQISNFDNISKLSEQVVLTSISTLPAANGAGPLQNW
In words: Antagonist activity at human OX2 receptor expressed in CHO cells assessed as inhibition of calcium mobilization by FLIPR assay. In kind it is functional, cell-based. The essentials:
as §1

For assay [2], the system named is Rattus norvegicus. Put plainly: Somnolence activity in Wistar rat assessed as home cage activity in dark at 100 mg/kg, po over 12 hrs night period by radiotelemetric assay. In kind it is functional, organism-based. Further details: dose 100 mg/kg. The essentials:
(§2)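 Adult male Wistar rats carrying radiotelemetric implants; single oral dose 100 mg/kg in 100% PEG-400 given at dark (active) phase onset. EEG, EMG, home cage activity and body temperature recorded, effects integrated over following 12-h night. Crossover design, groups of 7 or 8, washout of at least 4 days; paired t-test; means ± SEM.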

Assay [3] relates to Rattus norvegicus. Put plainly: Somnolence activity in Wistar rat assessed as time spent in non-rapid eye movement sleep at 100 mg/kg, po over 12 hrs night period by radiotelemetric assay. In kind it is functional, organism-based. Further details: dose 100 mg/kg. The essentials: as §2
Assay [4] has as its system Rattus norvegicus. Put plainly: Somnolence activity in Wistar rat assessed as time spent in rapid eye movement sleep at 100 mg/kg, po over 12 hrs night period by radiotelemetric assay. Format: functional. The essentials:
as §2

In assay [5] the test system is Rattus norvegicus. Put plainly: Somnolence activity in Wistar rat assessed as time spent in active wake at 100 mg/kg, po over 12 hrs night period by radiotelemetric assay. Format: functional, organism-based. Further details: dose 100 mg/kg. The essentials: as §2

In the case of `CCn1nc(C)c2c1CCN(C(C(=O)NC)c1ccccc1)C2Cc1ccc(C(F)(F)F)cc1` (mixture of isomers), the half-maximal inhibitory concentration (IC50) is 769 nM in assay [1] and 25 nM on Orexin receptor type 2.
As to `CCn1nc(C)c2c1CCN([C@@H](C(=O)NC)c1ccccc1)[C@H]2CCc1cc(F)c(C(F)(F)F)c(F)c1`, the result in the assay on Rattus norvegicus [2] and with Rattus norvegicus [3] was Active. In addition, the Activity in the assay with Rattus norvegicus [4] is 8%.
For the compound `CCn1nc(C)c2c1CCN([C@@H](C(=O)NC)c1ccccc1)[C@@H]2CCc1ccc(C(C)C)cc1`, the values for the IC50 (in assay [1]; at Orexin receptor type 2) were 1920 nM and 179 nM, respectively.
Take `CCn1nc(C)c2c1CCN([C@@H](C(=O)NC)c1ccccc1)[C@H]2CCc1ccc(C)c(C)c1`: the outcome with Rattus norvegicus [2], with Rattus norvegicus [5] and in the assay on Rattus norvegicus [3] was Active. For the same compound, the Activity with Rattus norvegicus [4] amounted to 15%.
For the compound `CCn1nc(C)c2c1CCN(C(C(=O)NC)c1ccccc1)C2CCc1ccc(C)cc1` (mixture of isomers), the IC50 in assay [1] worked out at 108 nM; at Orexin receptor type 2 it was 6 nM.
Take `CCn1nc(C)c2c1CCN([C@@H](C(=O)NC)c1ccccc1)[C@H]2COc1ccc(C)cc1`: the IC50 in assay [1] came to 10000 nM; at Orexin receptor type 2, 19 nM.
Regarding `CCn1nc(C)c2c1CCN(C(C(=O)NC)c1ccccc1)C2CCc1cccc(C(F)(F)F)c1` (mixture of isomers), the IC50 was 358 nM in assay [1] and 7 nM at Orexin receptor type 2.
The like results for `CCn1nc(C)c2c1CCN(C(C(=O)NC)c1ccccc1)C2CCc1ccc(Cl)cc1` (mixture of isomers) were, in that order, 993 nM and 12 nM.
The like results for `CCn1nc(C)c2c1CCN(C(C(=O)NC)c1ccccc1)C2CCc1ccccc1F` (mixture of isomers) were, in that order, 669 nM and 22 nM.
For the compound `CCn1nc(C)c2c1CCN(C(C(=O)NC)c1ccccc1)C2CCc1ccccc1C` (mixture of isomers), the IC50 in assay [1] stood at 1030 nM; at Orexin receptor type 2, 21 nM.
Turning to `CCc1ccc(CC[C@@H]2c3c(C)nn(CC)c3CCN2[C@@H](C(=O)NC)c2ccccc2)cc1`, the IC50 in assay [1] is 1420 nM; on Orexin receptor type 2, 174 nM.
On the same counts, the results for `CCn1nc(C)c2c1CCN(C(C(=O)NC)c1ccccc1)C2CCc1ccc(OC)cc1` (mixture of isomers) are 10000 nM and 219 nM.
With `CCc1ccc(CC[C@H]2c3c(C)nn(CC)c3CCN2[C@@H](C(=O)NC)c2ccccc2)cc1`, the figures for the IC50 (in assay [1]; at Orexin receptor type 2) were 63 nM and 3 nM, respectively.
The like results for `CCn1nc(C)c2c1CCN([C@@H](C(=O)NC)c1ccccc1)[C@H]2CCc1ccc(C(F)(F)F)cc1` were, in that order, 128 nM and 3 nM.
As to `CCn1nc(C)c2c1CCN(C(C(=O)NC)c1ccccc1)C2CCc1cccc(F)c1` (mixture of isomers), the IC50 in assay [1] was 402 nM; at Orexin receptor type 2 it was 10 nM.
The like results for `CCn1nc(C)c2c1CCN(C(C(=O)NC)c1ccccc1)C2CCc1cccc(C)c1` (mixture of isomers) were, in that order, 180 nM and 19 nM.
The like results for `CCn1nc(C)c2c1CCN([C@@H](C(=O)NC)c1ccccc1)[C@H]2CCc1ccc(C(C)C)cc1` were, in that order, 161 nM and 9 nM.

The term IC50 denotes the concentration that inhibits the measured activity by half.
